Experimental findings from ChEMBL document CHEMBL3124922, “The antitumor agent PBT-1 directly targets HSP90 and hnRNP A2/B1 and inhibits lung adenocarcinoma growth and metastasis” (J Med Chem, 2014) are described below.

Calls of active or inactive are those of the source. The rule behind the calls is not given here.

Series [1] has as its system CL1-5. As to the kind of experiment: Antiinvasive activity against human CL1-5 cells after 20 hrs by matrigel-coated transwell assay. Type of series: functional, cell-based. In a few lines:
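Transwell chambers (8 μm pores) coated with 5 μg/mL Matrigel; 2.5 × 10^4 cells seeded on top in medium with 10% NuSerum; after 20 h, cells reaching the lower side fixed in methanol, stained with 50 μg/mL propidium iodide and quantified by image analysis. Triplicate samples; mean ± SD of three independent experiments.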

The target in series [2] is T1, HSP90 and hnRNPA2/B1 (Homo sapiens, UniProt P08238+P22626). The experiment in a line: Inhibition of HSP90/hnRNPA2/B1 in human CL152 cells assessed as reduction of slug expression at 0.5 ug/ml after 5 hrs by Western blotting analysis. The class given is cell-based. In a few lines: (§1)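 CL1-5 or CL152 cells exposed to a range of concentrations for 5 h; Slug (and E-cadherin) detected by Western blot with β-actin as loading control; representative of three experiments.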
T1 sequence (P08238 whole entry, looked up): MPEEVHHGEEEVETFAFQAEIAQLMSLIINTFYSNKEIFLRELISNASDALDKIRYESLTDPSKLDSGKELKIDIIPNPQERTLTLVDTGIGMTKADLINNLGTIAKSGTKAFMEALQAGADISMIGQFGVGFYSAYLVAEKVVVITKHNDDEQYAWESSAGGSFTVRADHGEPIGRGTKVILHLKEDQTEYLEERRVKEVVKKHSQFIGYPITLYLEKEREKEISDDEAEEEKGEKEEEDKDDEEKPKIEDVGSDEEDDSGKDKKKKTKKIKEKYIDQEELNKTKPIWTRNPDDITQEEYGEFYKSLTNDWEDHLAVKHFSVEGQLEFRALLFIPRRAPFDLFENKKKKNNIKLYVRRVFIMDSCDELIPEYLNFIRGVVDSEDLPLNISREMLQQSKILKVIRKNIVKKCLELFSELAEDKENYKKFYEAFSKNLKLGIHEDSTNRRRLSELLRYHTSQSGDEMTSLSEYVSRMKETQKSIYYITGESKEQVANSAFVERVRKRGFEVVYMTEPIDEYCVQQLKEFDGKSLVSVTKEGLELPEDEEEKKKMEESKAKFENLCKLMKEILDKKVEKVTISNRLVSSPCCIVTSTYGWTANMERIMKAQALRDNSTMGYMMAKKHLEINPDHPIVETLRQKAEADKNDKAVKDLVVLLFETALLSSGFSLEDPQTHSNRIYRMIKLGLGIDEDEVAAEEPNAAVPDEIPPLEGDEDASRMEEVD
T1 sequence (P22626 whole entry, looked up): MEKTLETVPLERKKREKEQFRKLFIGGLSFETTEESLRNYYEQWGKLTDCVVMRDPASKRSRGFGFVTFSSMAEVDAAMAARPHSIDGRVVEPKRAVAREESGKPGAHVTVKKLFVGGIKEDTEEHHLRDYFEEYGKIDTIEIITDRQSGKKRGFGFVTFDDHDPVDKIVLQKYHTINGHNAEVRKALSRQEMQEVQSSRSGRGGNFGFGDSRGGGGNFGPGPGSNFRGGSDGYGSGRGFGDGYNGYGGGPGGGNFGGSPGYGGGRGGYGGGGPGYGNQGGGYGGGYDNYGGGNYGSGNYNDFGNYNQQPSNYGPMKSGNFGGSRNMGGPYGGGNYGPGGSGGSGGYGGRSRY
In general terms: In western blotting, separated proteins are transferred to a membrane and probed.

Series [3] concerns the target T1, HSP90 and hnRNPA2/B1. The experiment in a line: Inhibition of HSP90/hnRNPA2/B1 in human CL1-5 cells assessed as upregulation of E-cadherin expression after 0.5 to 2 hrs by Western blotting analysis. Type of series: cell-based.
Series [4] has as its target T1, HSP90 and hnRNPA2/B1. As to the kind of experiment: Inhibition of HSP90/hnRNPA2/B1 in human PC9 cells assessed as reduction of slug expression at 0.5 ug/ml after 5 hrs by Western blotting analysis. The class given is cell-based. The settings on record: PC-9.
Series [5] deals with T1, HSP90 and hnRNPA2/B1. The experiment in a line: Inhibition of HSP90/hnRNPA2/B1 in human CL1-5 cells assessed as reduction of slug expression at >0.5 ug/ml up to 5 hrs by Western blotting analysis. The class given is cell-based. In a few lines:
as §1

The next series has as its system Mus musculus. As to the kind of experiment: Toxicity in Balb/c nu/nu mouse xenografted with human CL1-5 cells at 10 mg/kg, ip qd administered 3 times per week measured 2 times per week for 28 days. Further details: dose 10 mg/kg, route intraperitoneal. The class given is organism-based. The settings on record: in vivo, 672 h. In a few lines: (§2)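 Six-week-old male BALB/c nu/nu mice (SPF) given 1 × 10^6 CL1-5 cells s.c. in the right flank; at 100 mm^3 tumor volume (5–8 days), six mice per group randomized to compound 10 mg/kg/day or vehicle i.p. three times weekly. Volume from calipers as 0.5W²L; tumor volume and body weight recorded twice weekly.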
A general note: In xenograft studies the graft and the host belong to different species.

Series [6] relates to CL1-5. As to the kind of experiment: Antitumor activity against human CL1-5 cells xenografted in Balb/c nu/nu mouse assessed as orthotopic tumor growth inhibition at 10 mg/kg/day, ip administered 3 times per week measured 2 times per week for 28 days. The class given is functional, organism-based. In a few lines:
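CL1-5 cells inoculated into the pleural cavity of 6-week-old BALB/c nu/nu mice (n = 6 per group); i.p. dosing with compound or DMSO vehicle three times weekly from day 5. At 28 days mice killed by CO2, organs formalin-fixed; tumor volume in excised lungs and metastatic nodule counts taken, mean ± SD of six mice.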

Series [7] concerns the target T1, HSP90 and hnRNPA2/B1. As to the kind of experiment: Inhibition of HSP90/hnRNPA2/B1 in human CL152 cells assessed as upregulation of E-cadherin expression after 5 hrs by Western blotting analysis. The class given is cell-based.
Series [8] relates to CL1-5. As to the kind of experiment: Antimigratory activity against human CL1-5 cells assessed as reduction of cell migration at 0.25 ug/ml after 1 to 12 hrs by wound healing assay relative to control. Type of series: functional, cell-based. In a few lines: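 Cells grown to near-confluence in 6 cm dishes, monolayer scratched with a pipet tip, debris washed off with PBS; incubated at 37 °C and photographed at 0, 4, 8 and 12 h. Cells migrating into the cell-free zone counted. Triplicate samples, at least three independent experiments, mean ± SD.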

Series [9] concerns the target T1, HSP90 and hnRNPA2/B1. The experiment in a line: Inhibition of HSP90/hnRNPA2/B1 in human CL1-5 cells assessed as reduction of slug expression at 0.5 ug/ml after 2 hrs by Western blotting analysis. The class given is cell-based. In a few lines: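 CL1-5 cells exposed to 0.5 μg/mL for 0.5, 1 or 2 h; Slug in cell extracts detected by Western blot with β-actin as loading control; representative of three experiments.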

The test system of series [10] is CL1-5. As to the kind of experiment: Reduction of filopodia formation in human CL1-5 cells at 0.1 to 0.75 ug/ml by immunofluorescence staining-based microscopic analysis. Type of series: functional, cell-based.
Series [11] has as its system CL1-5. The experiment in a line: Antitumor activity against human CL1-5 cells xenografted in Balb/c nu/nu mouse assessed as subcutaneously implanted tumor growth inhibition at 10 mg/kg/day, ip administered 3 times per week measured 2 times per week for 28 days. Type of series: functional, organism-based. In a few lines: as §2
Series [12] addresses T1, HSP90 and hnRNPA2/B1. As to the kind of experiment: Inhibition of HSP90/hnRNPA2/B1 in human CL1-5 cells. Type of series: cell-based.
In series [13] the target is T1, HSP90 and hnRNPA2/B1. As to the kind of experiment: Binding affinity to HSP90/hnRNPA2/B1 in human CL1-5 cell lysate after 1 hr by affinity chromatographic analysis. Type of series: cell-free. In a few lines: (§3)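 CL1-5 lysate (10 mg protein; Tris pH 8.0 lysis buffer) held with or without 1 mM free ligand for 1 h, then loaded at 4 °C onto Sepharose 4B carrying the coupled ligand, with uncoupled beads as control. Washed with T buffer, eluted with 4 M urea/1 M NaCl; flow-through, wash and eluate probed by Western blot for HSP90, hnRNP A2/B1, HSP70 and β-actin.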

Series [14] concerns CL1-5. The experiment in a line: Binding affinity to HSP70 in human CL1-5 cell lysate after 1 hr by affinity chromatographic analysis. The class given is cell-free. In a few lines:
as §3

Series [15] has as its target T1, HSP90 and hnRNPA2/B1. The experiment in a line: Inhibition of HSP90/hnRNPA2/B1 in human CL1-5 cells assessed as reduction of slug expression at >0.5 ug/ml after 24 hrs by Western blotting analysis. Type of series: cell-based.
The target in series [16] is T1, HSP90 and hnRNPA2/B1. The experiment in a line: Inhibition of HSP90/hnRNPA2/B1 in human CL1-5 cells assessed as reduction of slug expression at 0.25 ug/ml up to 5 hrs by Western blotting analysis. The class given is cell-based. In a few lines: as §1

In the case of `COc1ccc2c(CN3CCC(CO)CC3)cc3cc4c(cc3c2c1)OCO4`, the Activity result in the series on CL1-5 [1] is “Dose-dependent effect”; in the series with Mus musculus, “Non-toxic”. For the same compound, the inhibition result at HSP90 and hnRNPA2/B1 [2] was “Active”; at HSP90 and hnRNPA2/B1 [4], “Active”; at HSP90 and hnRNPA2/B1 [5], “Active”; at HSP90 and hnRNPA2/B1 [9] it was “Active”. Besides, the inhibition result is “Dose-dependent effect” on HSP90 and hnRNPA2/B1 [3]; “Dose-dependent effect” on HSP90 and hnRNPA2/B1 [7]. The TGI entry with CL1-5 [6] and in the series on CL1-5 [11] was “Active” each time. Also, the outcome with CL1-5 [8] and with CL1-5 [10] was Active.

`Cl.Cl.NCCOCCOCCOCCOc1ccc2c(CN3CCC(CO)CC3)cc3cc4c(cc3c2c1)OCO4` displayed an IC50 at HSP90 and hnRNPA2/B1 [12] of 0.5 µg/mL. Further, the result at HSP90 and hnRNPA2/B1 [13] was Active. For the same compound, the outcome with CL1-5 [14] was inactive. Moreover, the inhibition entry at HSP90 and hnRNPA2/B1 [15] is “Active”. The inhibition entry on HSP90 and hnRNPA2/B1 [16] was “inactive”.

Usually IC50 stands for the concentration that inhibits the measured activity by half.
